This is a sample that favours compounds with a hit; in the whole collection about 1.5% have one here.
DNMT1 inh = human DNMT1 methyltransferase inhibitors, primary screen, biochemical, molecular beacon, fluorescence, HinP1I cleavage, uHTS; inhibition (reported as % activation of signal), % at 10 µM; 360,000 compounds, 0.83% hits
Target sequence (P26358 504-1616 limits assumed): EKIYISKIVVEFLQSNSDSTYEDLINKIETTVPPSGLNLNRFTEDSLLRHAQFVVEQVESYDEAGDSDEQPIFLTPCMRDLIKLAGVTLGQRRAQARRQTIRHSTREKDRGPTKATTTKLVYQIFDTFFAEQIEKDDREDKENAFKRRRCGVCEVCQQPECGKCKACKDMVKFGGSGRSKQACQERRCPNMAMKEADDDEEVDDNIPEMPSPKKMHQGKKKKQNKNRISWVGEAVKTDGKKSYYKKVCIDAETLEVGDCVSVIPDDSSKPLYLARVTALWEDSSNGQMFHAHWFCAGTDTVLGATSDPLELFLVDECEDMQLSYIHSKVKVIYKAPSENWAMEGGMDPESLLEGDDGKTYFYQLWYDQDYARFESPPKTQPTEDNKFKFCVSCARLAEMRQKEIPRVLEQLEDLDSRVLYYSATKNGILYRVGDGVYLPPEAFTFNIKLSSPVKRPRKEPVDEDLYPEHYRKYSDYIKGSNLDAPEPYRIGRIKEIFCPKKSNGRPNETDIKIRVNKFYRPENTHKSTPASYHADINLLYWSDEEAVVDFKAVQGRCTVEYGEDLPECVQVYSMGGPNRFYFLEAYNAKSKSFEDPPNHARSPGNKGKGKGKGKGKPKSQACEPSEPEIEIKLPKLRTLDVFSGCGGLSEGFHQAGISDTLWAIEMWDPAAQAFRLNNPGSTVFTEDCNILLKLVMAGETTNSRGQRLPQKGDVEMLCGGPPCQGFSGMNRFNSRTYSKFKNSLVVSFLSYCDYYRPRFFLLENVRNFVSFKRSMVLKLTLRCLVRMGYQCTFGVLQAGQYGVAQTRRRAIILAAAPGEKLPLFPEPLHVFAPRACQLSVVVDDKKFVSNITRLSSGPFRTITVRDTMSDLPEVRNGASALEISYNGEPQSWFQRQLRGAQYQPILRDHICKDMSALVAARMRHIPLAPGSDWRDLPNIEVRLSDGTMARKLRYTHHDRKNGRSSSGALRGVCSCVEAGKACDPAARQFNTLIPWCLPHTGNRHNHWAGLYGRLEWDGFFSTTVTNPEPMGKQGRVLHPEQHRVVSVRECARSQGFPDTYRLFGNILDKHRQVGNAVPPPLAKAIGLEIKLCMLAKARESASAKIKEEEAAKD
NSD2 HMT inh = NSD2 histone methyltransferase inhibitors, primary screen, biochemical, AlphaScreen, single concentration, set 2; NSD2 peptide methylation, 120 min; inhibition, % at 12.5 µM; Histone-lysine N-methyltransferase NSD2 (Homo sapiens), O96028; AID 743445, 2014; 310,000 compounds, 0.54% hits
HCV NS3 hel inh = inhibitors of HCV NS3 helicase, primary screen, biochemical, Cy5 molecular beacon fluorescence; NS3 helicase DNA unwinding; Hepatitis C virus NS3 helicase; 290,000 compounds, 0.56% hits; inhibition, % at 10.9 µM;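 active = inhibition above the mean of all tested compounds plus 3 SD, set per campaign, cut at about 35% in these data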;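 also: 0% = DMSO wells and 100% = thioflavine S control wells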
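assay system = NS3 helicase fragment of HCV | buffer or medium = MOPS pH 6.5, MgCl2, DTT, Tween20, BSA | timing = 60 min unwinding reaction at 25 °C after ATP addition | signal = Cy5 beacon fluorescence read at start and 1 h | read-out basis = % inhibition of unwinding | control set = low DMSO, high thioflavine S at 110 µM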
CASP6 VEID inh = human caspase-6 inhibitors, primary screen, biochemical, VEID-R110 fluorescence, single point, set 2; purified caspase-6, Z-VEID-R110 cleavage fluorescence; inhibition, % at 12.5 µM; 350,000 compounds, 0.53% hits;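 active = mean inhibition across replicates at least about 35%, with every replicate also reaching that limit, limit read from the data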;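 also: 0% = median of neutral control wells and 100% = no fluorescence left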
Active calls of the source: *; / = no result given. Rule as the data show it, unless noted: active = inhibition above about 50%; inactive = the rest.

SMILES | DNMT1 inh | NSD2 HMT inh | HCV NS3 hel inh | CASP6 VEID inh
COc1ccccc1S(=O)(=O)N[C@@H]1C=C[C@@H](CC(=O)N2CCOCC2)O[C@H]1CO | / | / | / | 53*
COc1ccc(-c2nc3ccc(C)cn3c2NCc2ccccc2)cc1SC1CCCCC1 | 60* | / | / | /
CNC[C@@H]1Oc2ccc(NS(=O)(=O)c3cn(C)cn3)cc2CC(=O)N([C@H](C)CO)C[C@H]1C | / | / | / | -1
COCCNC(=O)C[C@@H]1CC[C@@H]2[C@H](COC[C@H](O)CN2C(=O)Nc2ccccc2OC)O1 | / | / | / | 2
CC(C)(Oc1ccc(CCNC(=O)c2ccc(-c3ccccc3)o2)cc1)C(=O)O | 5 | -3 | 13 | 8
COc1ccc(Nc2nnc(-c3ccncc3)s2)cc1Cl | 69* | -3 | -7 | -2
COc1cc(/C=N/NC(N)=O)ccc1OCC(=O)N1C(C)CCCC1C (stereo not drawn) | 1 | -2 | 2 | -3
C[C@@H]1CCCCO[C@H](CN(C)Cc2ccc(Cl)c(Cl)c2)[C@H](C)CN([C@@H](C)CO)C(=O)c2cc(NS(=O)(=O)c3ccc(F)cc3)ccc2O1 | / | / | / | 0
C[C@H](NC(=O)C[C@H]1C[C@@H]2c3cc(NC(=O)NC4CCCCC4)ccc3O[C@@H]2[C@H](CO)O1)c1ccccc1 | / | / | / | -1
O=c1[nH][nH]c2c([N+](=O)[O-])ccc(F)c12 | / | 22 | / | 66*
O=C1[C@H]2[C@@H](c3ccccc3)N[C@]3(CCCN(CC4CCCCC4)C3=O)[C@H]2C(=O)N1Cc1ccccc1 | -2 | / | / | 41*
Cc1ccc2c(c1)C1C=CCC1C(C(=O)O)N2 (stereo not drawn) | / | / | 37* | /
Cc1ccc(Cl)cc1NC(=O)CSc1sc2c(O)cc(=O)[nH]c2c1C#N | 15 | 3 | 12 | 44*
O=C1C=C(O)c2c(O)cc(O)c(O)c2C1=O | 12 | / | / | 71*
CN(C)Cc1c(O)ccc2c3c(c(=O)oc12)CCCCC3 | -4 | 1 | 3 | /
Cc1c(N2C(=O)c3ccc4c5c(ccc(c35)C2=O)CC4)c(=O)n(-c2ccccc2)n1C | 90* | / | 15 | /
CCC(=O)N(C)C[C@H]1Oc2cc(-c3cccc(C#N)c3)ccc2S(=O)(=O)N([C@H](C)CO)C[C@H]1C | / | / | / | -3
C[C@H](CO)N1C[C@H](C)[C@H](CN(C)C(=O)Nc2ccc(F)cc2)Oc2ccc(NC(=O)CCC(F)(F)F)cc2C1=O | / | / | / | 2
CN(C(=O)c1ccc(Cl)cc1)c1ccc(OCC(=O)Nc2cc(C(=O)O)ccc2Cl)cc1 | / | 7 | / | 36*
CC(=O)Nc1cc(C(=O)O)ccc1S(=O)(=O)c1ccc(C)cc1 | 3 | -2 | 0 | /
Clc1ccc2c(c1)-c1ccccc1C1=NCCN12 | 51* | 1 | / | -5
COc1ccc(O)c(C(=O)c2cnn(-c3ccccc3)c2)c1 | -1 | 3 | 14 | /
COc1ccccc1C(=O)NC(=S)Nc1ccccc1N1CCCC1 | -15 | 15 | -6 | -3
O=C(Nc1ccccc1F)N1C[C@H]2[C@@H](c3ccccc31)[C@@H](CO)N2C(=O)C1CCCC1 | / | / | / | -1
C[C@@H]1CN([C@H](C)CO)S(=O)(=O)c2ccc(C#C[C@@H](C)O)cc2O[C@H]1CN(C)C(=O)c1ccccc1 | / | / | / | 2
SMILES | DNMT1 inh | NSD2 HMT inh | HCV NS3 hel inh | CASP6 VEID inh
COc1ccc2cc(C(c3nnnn3C3CCCC3)N3CCc4ccccc4C3)c(=O)[nH]c2c1 (stereo not drawn) | -10 | 0 | -5 | 47*
Cc1noc(C)c1NC(=O)N(C)C[C@H]1Oc2c(NS(=O)(=O)c3ccc(Cl)cc3)cccc2C(=O)N([C@@H](C)CO)C[C@H]1C | / | / | / | -3
O=C(O)c1ccc(N2C(=O)CC(N3CCN(c4cccc(C(F)(F)F)c4)CC3)C2=O)cc1 (stereo not drawn) | -2 | 4 | 3 | 90*
CCOC(=O)Cn1c(=NC(=O)c2sc3ccccc3c2Cl)sc2cc(S(N)(=O)=O)ccc21 | 36 | -1 | 11 | /
O=C(CCc1nc2sc3c(c2c(=O)[nH]1)CCCC3)NCCc1ccccc1 | 6 | 2 | / | 2
C[C@H]1c2cccc(O)c2C(O)=C2C(=O)[C@]3(O)C(O)=C(C(N)=O)C(=O)[C@@H](N(C)C)C3[C@@H](O)C21 (stereo partly drawn) | 2 | / | / | 20
C[C@H]1CN([C@@H](C)CO)C(=O)Cc2cc(NC(=O)Nc3ccccc3)ccc2O[C@H]1CN(C)C(=O)Nc1cccc2ccccc12 | / | / | / | 1
Cn1cc(C(CC(=O)O)C(=O)O)c2ccccc21 (stereo not drawn) | 2 | 17 | 1 | 43*
C[C@H](CO)N1C[C@H](C)[C@@H](CN(C)C)Oc2cc(C#Cc3cccnc3)ccc2S1(=O)=O | / | / | / | -10
O=C(Cc1nnc(NC(=O)c2ccccc2)s1)N/N=C/c1ccc(O)cc1 | -8 | 1 | 4 | 4
Cc1c(NC(=O)C2C3C=CC(C3)C2C(=O)O)c(=O)n(-c2ccccc2)n1C (stereo not drawn) | 17 | 3 | -5 | 36*
C[C@@H]1CN([C@H](C)CO)C(=O)c2cccc(NS(C)(=O)=O)c2O[C@H]1CN(C)C(=O)Nc1cccc2ccccc12 | / | / | / | -2
CC(C)NC(=O)N(C)C[C@@H]1OCCCC[C@@H](C)Oc2ccc(NS(=O)(=O)c3ccccc3)cc2C(=O)N([C@H](C)CO)C[C@H]1C | / | / | / | 1
O=[N+]([O-])c1ccc(N=Nc2ccc(O)cc2O)cc1 | 3 | 37 | 5 | /
O=C(N/N=C/c1cccc(O)c1)c1ccccc1O | 11 | -1 | 2 | 49*
CCC(=O)N1CC2(C1)[C@@H](c1ccc(-c3ccc(F)cc3)cc1)[C@H](CO)N2C(C)=O | / | / | / | 1
Brc1ccc2c(c1)-c1ccccc1C1=NCCN12 | 53* | 3 | / | 0
CC(/C=C/c1ccco1)=N\NC(=O)c1cccnc1 | -6 | 1 | 13 | /
CN(C)c1ccc(/C=N/N=C2/NC(=O)/C(=C/c3ccc([N+](=O)[O-])cc3)S2)cc1 | 66* | 2 | 6 | /
C=CCOc1ccccc1CN(C(=O)CCl)c1ccc2c(c1)OCO2 | 79* | 1 | -13 | 12
CC(=O)Nc1ccc(S(=O)(=O)NC2=C(N3CCN(C)CC3)C(=O)c3ccccc3C2=O)cc1 | -6 | 29 | -2 | 44*
COc1ccc2c3c([nH]c2c1)[C@@H](CO)N(C(=O)NC(C)C)CC31CN(C(=O)c2cccnc2)C1 | / | / | / | 0
CN(C)C(=O)[C@H]1[C@H](CO)[C@H]2Cn3c(ccc(-c4cncnc4)c3=O)[C@H]2N1Cc1ccccc1F | / | / | / | 1
C[C@@H]1CN([C@@H](C)CO)C(=O)c2cc(NC(=O)c3ccccc3)ccc2O[C@@H](C)CCCCO[C@@H]1CN(C)S(=O)(=O)c1cn(C)cn1 | / | / | / | 0
Cc1ccn2c(=S)[nH]nc2c1 | 4 | -4 | / | 37*
c1ccc(CCNc2ccc3ncc(-c4cccc5ccccc45)n3n2)nc1 | 2 | -1 | / | 57*
O=S(=O)(Nc1ccccc1)c1cccc2nsnc12 | 44 | -1 | 6 | 36*

Bioassay records from PubChem.
